Consider seven compounds from ChEMBL document CHEMBL1177671, “Synthesis and cytotoxic activity of a new potential DNA bisintercalator: 1,4-Bis{3-[N-(4-chlorobenzo[g]phthalazin-1-yl)aminopropyl]}piperazine” (Bioorg Med Chem, 2010).

pIC50: −log10 of the molar value. Where only a bound is given, the exact number is not on record here.

One experiment has as its system MCF7. The experiment is described as follows: Cytotoxicity against human MCF7 cells after 72 hrs by XTT assay. The class given is functional, cell-based. The following applies: MCF7, 72 h. The procedure, abridged:
(§1)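 Cells grown in DMEM with 10% heat-inactivated FBS, 2 mM L-glutamine, penicillin/streptomycin at 37 °C, 5% CO2, and tested Mycoplasma-negative. 1.5 × 10³ cells per well were exposed to compound over 10^-4 to 10^-9 M for 72 h at 37 °C, then read by XTT proliferation assay. Done in triplicate; IC50 is the concentration giving 50% proliferation inhibition versus untreated controls.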
On the technique in general: Tetrazolium dyes change colour on reduction, which living cells bring about.

The subject of a further experiment is SF-268. The experiment is described as follows: Cytotoxicity against human SF268 cells after 72 hrs by XTT assay. The class given is functional, cell-based. The following applies: SF-268, 72 h. The method in brief:
as §1

Another experiment concerns HT-29. Nature of the experiment: Cytotoxicity against human HT-29 cells after 72 hrs by XTT assay. In kind it is functional, cell-based. The conditions noted are these: HT-29, 72 h. The procedure, abridged: as §1
Another experiment has as its system NCI-H460. Nature of the experiment: Cytotoxicity against human NCI-H460 cells after 72 hrs by XTT assay. The class given is functional, cell-based. The following applies: NCI-H460, 72 h. The method in brief:
as §1

The subject of another experiment is Calf thymus DNA. The experiment is described as follows: Binding affinity to calf thymus DNA assessed as change in melting temperature. The following applies: Bos taurus. In kind it is nucleic-acid assay. The procedure, abridged:
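ct-DNA sonicated, filtered (0.45 µm) and held in sodium cacodylate buffer, I = 0.05 mol dm^-3, pH 7.0, at 7.5 × 10^-6 M base pairs. Melting was followed by absorbance at 260 nm versus temperature with increasing ligand, ligand absorbance subtracted and normalised. Tm is the transition midpoint (first-derivative maximum or tangent method). ΔTm = Tm(complex) − Tm(free DNA), averaged over ≥3 runs, error 0.5 °C.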

What is called pIC50 is −log10 of the IC50, conventionally taken in molar units. Read a high pIC50 as a low IC50. Consider `CCCCNc1nnc(Cl)c2cc3ccccc3cc12`, for which the pIC50 in the experiment with MCF7 is under 4.00; in the experiment with SF-268 it was 4.06; with HT-29, under 4.00; with NCI-H460, 4.07.

Turning to `COc1cccc2c1C(=O)c1c(O)c3c(c(O)c1C2=O)C[C@@](O)(C(=O)CO)C[C@@H]3O[C@H]1C[C@H](N)[C@H](O)[C@H](C)O1` [DOXORUBICIN], the negative logarithm of the IC50 (pIC50) in the experiment on MCF7 was 6.49; in the experiment on SF-268 it was 6.66; in the experiment with HT-29 it was 6.55; in the experiment on NCI-H460 it was 6.58. Further, the Tm in the experiment with Calf thymus DNA came out at 20.6 °C.

For the compound `Clc1nnc(NCCCN2CCN(CCCNc3nnc(Cl)c4cc5ccccc5cc34)CC2)c2cc3ccccc3cc12`, the negative logarithm of the IC50 (pIC50) in the experiment with MCF7 was 6.06; in the experiment on SF-268 it was 6.18; in the experiment with HT-29 it was 6.30; with NCI-H460, 6.13.

In the case of `CCCCNc1nnc(NCCCC)c2cc3ccccc3cc12`, the negative-log IC50 (pIC50) with MCF7 is 5.61; in the experiment with SF-268 it was 5.58; with HT-29, 5.63; in the experiment on NCI-H460, 5.69.

Consider `CCCCCNc1nnc(NCCCCC)c2cc3ccccc3cc12`, for which the pIC50 in the experiment with MCF7 is 5.59; in the experiment on SF-268, 5.57; in the experiment with HT-29 it was 5.57; in the experiment on NCI-H460, 5.63.

Consider `c1ccc(CCNc2nnc(NCCc3ccccc3)c3cc4ccccc4cc23)cc1`, for which the negative logarithm of the IC50 (pIC50) is 5.59 with MCF7, 5.58 with SF-268, 5.53 in the experiment with HT-29 and 5.74 with NCI-H460.

For the compound `NCCCN1CCN(CCCNc2nnc(Cl)c3cc4ccccc4cc23)CC1`, the negative-log IC50 (pIC50) with MCF7 was 5.04; in the experiment on SF-268, 4.90; in the experiment with HT-29, 4.98; with NCI-H460, 5.06.
